Active and inactive are the calls of the source. The rule behind the calls is not given here.
Species: Homo sapiens
Assay: Effective concentration required to increase the oxidation of lactate in cellular assay using Human Skin Fibroblasts
Type: functional
In short: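 Human fibroblasts harvested with trypsin 2-4 days post-confluence and assayed in suspension ((3.5-5) × 10^5 cells per tube) with test compound or solvent control. Equilibrated at 37 °C, then started with DMEM-S containing 25 µM lactate and 0.2 µCi/mL d,l-[1-14C]lactate. Gassed with 95% O2/5% CO2 and shaken 25 min at 37 °C. Stopped with TCA; released 14CO2 trapped and counted by scintillation. EC50 ± standard error.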

Structure (SMILES) | EC50 [µM]
C[C@@](O)(C(=O)Nc1ccccc1Cl)C(F)(F)F | 5.4
O=C(C(Cl)Cl)N1CCC(Cc2ccccc2)CC1 | 1.12
CC(O)(C(=O)N1CCC(Cc2ccccc2)CC1)C(F)(F)F (stereo not given) | 29
C[C@@H]1CN(C(=O)[C@@](C)(O)C(F)(F)F)CCN1C(=O)c1ccc(C(=O)c2ccccc2)cc1 (stereo in doubt; 11g) | 0.473

Each compound was assayed against Pyruvate dehydrogenase kinase (Rattus norvegicus) (UniProt Q63065+A6IPZ9+Q64536+O54937) (assay: Inhibition of Pyruvate Dehydrogenase Kinase (PDHK) receptor from rats; Inactive).
Type: protein assay
In short: (§1)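 Commercial PDH complex used as the kinase-containing preparation. PDHK inhibition read spectrophotometrically as NADH production at 340 nm, measured with and without ATP. IC50 ± standard error, from purified substances.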

Structure (SMILES) | IA
C[C@@](O)(C(=O)N1CCNCC1)C(F)(F)F | inactive
CNC(=O)N1CCCCC1 | inactive
CC(=O)C(=O)NC1C2CC3CC(C2)CC1C3 (stereo not given) | inactive
COC(C)(C(=O)NC1C2CC3CC(C2)CC1C3)C(F)(F)F (stereo not given) | inactive
C[C@@H]1CN(Cc2ccccc2)[C@@H](C)CN1C(=O)[C@@](C)(O)C(F)(F)F | inactive
CC1(C(F)(F)F)OC(=O)N(C2CCCCC2)C1=O (stereo in doubt; 9) | inactive
COC(C)(C(=O)Nc1ccccc1Cl)C(F)(F)F (stereo not given) | inactive
CC(=O)N1CCCCC1 | inactive
CC1(C(F)(F)F)OC(=O)N(C2CCCCC2)C1=O (stereo in doubt; 8) | inactive
CNS(=O)(=O)NC1C2CC3CC(C2)CC1C3 (stereo not given) | inactive
CNS(=O)(=O)N1CCC(Cc2ccccc2)CC1 | inactive
CNS(=O)(=O)Nc1ccccc1Cl | inactive
O=C(Nc1ccc(Cl)cc1)N1CCC(Cc2ccccc2)CC1 | inactive
CC(C)CC(Cl)C(=O)N1CCC(Cc2ccccc2)CC1 (stereo not given) | inactive
CC(C)NC(=O)N1CCC(Cc2ccccc2)CC1 | inactive
CCCC1CCN(C(=O)C(C)(OC)C(F)(F)F)CC1 (stereo not given) | inactive
C[C@@H]1CN(C(=O)[C@@](C)(O)C(F)(F)F)CCN1 | inactive
CC(Oc1ccccc1)(C(=O)NC1CCCCC1)C(F)(F)F (stereo not given) | inactive

Each compound was assayed on Rattus norvegicus (assay: In vivo %control of lactate in normal Sprague-Dawley rats after 2 hr at a dose of 30 umol/Kg).
Type: functional
In short: (§2)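 Male Sprague-Dawley rats, about 200 g, randomly assigned to groups (n = 6/group) and fasted 24 h. Single oral dose of compound in 0.5% carboxymethylcellulose/0.2% Tween-80 (1 mL/100 g), or vehicle alone. Blood taken 2 h post-dose into heparin/fluoride tubes; lactate measured on a biochemistry analyzer. Expressed as percent of vehicle control; groups compared by two-tailed unpaired t-test.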

Structure (SMILES) | Control [%]
C[C@@H]1CN(C(=O)[C@@](C)(O)C(F)(F)F)CCN1/C(=N/C#N)Oc1ccccc1 | 65
C[C@@H]1CN(C(=O)[C@@](C)(O)C(F)(F)F)CCN1C(=O)C1CCCCC1 | 77
C[C@@H]1CN(C(=O)[C@@](C)(O)C(F)(F)F)CCN1C(=O)c1ccc(C(=O)c2ccccc2)cc1 (stereo in doubt; 11g) | 66

These compounds were tested against Pyruvate dehydrogenase kinase (Rattus norvegicus, UniProt Q63065+A6IPZ9+Q64536+O54937) (assay: Inhibitory activity tested against Pyruvate Dehydrogenase Kinase (PDHK) receptor from rats.).
Type: protein assay
In short: as §1

Structure (SMILES) | IC50 [µM]
C[C@@](O)(C(=O)N1CCCN(C(=O)c2ccccc2)CC1)C(F)(F)F | 5.62
C[C@@](O)(C(=O)NC1C2CC3CC(C2)CC1C3)C(F)(F)F (stereo not given in full) | 0.3
C[C@@H]1CN(C(=O)[C@@](C)(O)C(F)(F)F)CCN1C(=O)c1ccccc1 | 0.173
CCC(O)(C(=O)Nc1ccccc1Cl)C(F)(F)F (stereo not given) | 20
C[C@@](O)(C(=O)N1CCN(C(=O)c2ccccc2)CC1)C(F)(F)F | 31.7
C[C@@H]1CN(C(=O)[C@@](C)(O)C(F)(F)F)[C@@H](C)CN1S(=O)(=O)c1cccc2ccccc12 | 0.0045
C[C@@H]1CN(C(=O)[C@@](C)(O)C(F)(F)F)CCN1S(=O)(=O)c1cccc2ccccc12 | 0.025
C[C@@H]1CN(C(=O)[C@@](C)(O)C(F)(F)F)[C@@H](C)CN1C(=O)C1CCCCC1 | 0.013
O=C(NC1C2CC3CC(C2)CC1C3)C1(O)CC1 (stereo not given) | 15
C[C@@H]1CN(C(=O)[C@@](C)(O)C(F)(F)F)CCN1S(=O)(=O)c1ccc(C(C)(C)C)cc1 | 0.036
CN(C)C(=O)N1CCC(Cc2ccccc2)CC1 | 416
O=C(Nc1ccccc1Cl)C(Cl)Cl | 47
CCC(C)(O)C(=O)Nc1ccccc1Cl (stereo not given) | 23
C[C@@](O)(C(=O)N1CCN(C(=O)c2cccc3ccccc23)CC1)C(F)(F)F | 5.02
CCCC1CCN(C(=O)[C@@](C)(O)C(F)(F)F)CC1 | 3.1
C[C@](O)(C(=O)NC1C2CC3CC(C2)CC1C3)C(F)(F)F (stereo not given in full) | 11
C[C@@H]1CN(C(=O)[C@@](C)(O)C(F)(F)F)CCN1/C(=N/C#N)Oc1ccccc1 | 0.049
C[C@@H]1CN(Cc2ccccc2)[C@@H](C)CN1C(=O)[C@@](C)(O)C(F)(F)F | > 300
CC(C)(O)C(=O)Nc1ccccc1Cl | 5
C[C@@](O)(C(=O)N1CCN(c2cc([N+](=O)[O-])ccn2)CC1)C(F)(F)F | 2.84

Structure (SMILES) | IC50 [µM]
C[C@@H]1CN(S(=O)(=O)c2cccc3ccccc23)[C@@H](C)CN1C(=O)[C@@](C)(O)C(F)(F)F | 49
C[C@@H]1CN(C(=O)[C@@](C)(O)C(F)(F)F)[C@@H](C)CN1C(=O)OCc1ccccc1 | 0.0143
C[C@@](O)(C(=O)N1CCN(/C(=N/C#N)Oc2ccccc2)CC1)C(F)(F)F | 6
CC(O)(C(=O)N1CCCCC1)C(F)(F)F (stereo not given) | 23.9
O=C(NC1C2CC3CC(C2)CC1C3)C(O)(C(F)(F)F)C(F)(F)F (stereo not given) | 17
O=C(N1CCC(Cc2ccccc2)CC1)C1(O)CC1 | 260
C[C@@H]1CN(C(=O)[C@@](C)(O)C(F)(F)F)[C@@H](C)CN1C(=O)c1cc(Cl)cc(Cl)c1 | 0.0033
C[C@@](O)(C(=O)NC1CCCCC1)C(F)(F)F | 6.2
C[C@@](O)(C(=O)N1CCN(Cc2ccccc2)CC1)C(F)(F)F | 19.9
C[C@@H]1CN(C(=O)[C@@](C)(O)C(F)(F)F)[C@@H](C)CN1/C(=N/C#N)Oc1ccccc1 | 0.0091
C[C@@H]1CN(C(=O)[C@@](C)(O)C(F)(F)F)CCN1C(=O)c1cc(Cl)cc(Cl)c1 | 0.028
C[C@@H]1CN(C(=O)[C@@](C)(O)C(F)(F)F)CCN1C(=O)OCc1ccccc1 | 0.021
COC(=O)c1ccc(C(=O)N2C[C@H](C)N(C(=O)[C@@](C)(O)C(F)(F)F)C[C@H]2C)cc1 | 0.019
C[C@@](O)(C(=O)Nc1ccccc1Cl)C(F)(F)F | 0.3
C[C@@H]1CN(C(=O)[C@@](C)(O)C(F)(F)F)CCN1Cc1ccccc1 | > 1
CCC(O)(C(=O)NC1C2CC3CC(C2)CC1C3)C(F)(F)F (stereo not given) | 14
C[C@@](O)(C(=O)N1CCCN(Cc2ccccc2)CC1)C(F)(F)F | 47
O=C(N1CCC(Cc2ccccc2)CC1)C(Cl)(Cl)Cl | 30
CC1CCCCN1C(=O)[C@@](C)(O)C(F)(F)F (stereo not given in full) | 2
O=C(C(Cl)Cl)N1CCC(Cc2ccccc2)CC1 | 0.179

Structure (SMILES) | IC50 [µM]
COC(=O)N1CCC(Cc2ccccc2)CC1 | 1000
C[C@@H]1CN(C(=O)[C@@](C)(O)C(F)(F)F)[C@@H](C)CN1C(=O)c1ccc(C(=O)c2ccccc2)cc1 | 0.0198
CC(C)(O)C(=O)NC1C2CC3CC(C2)CC1C3 (stereo not given) | 10
C[C@@H]1CN(C(=O)[C@@](C)(O)C(F)(F)F)CCN1C(=O)c1ccc(C(=O)c2ccccc2)cc1 (stereo in doubt; 11r) | 15
CC(Cl)C(=O)N1CCC(Cc2ccccc2)CC1 (stereo not given) | 2.6
C[C@@](O)(C(=O)N1CCCN(c2cc(Cl)ccn2)CC1)C(F)(F)F | 2.59
C[C@@](O)(C(=O)N1CCN(C(=O)c2ccc(C#N)cc2)CC1)C(F)(F)F | 6.7
C/N=C(/S)N1CCC(Cc2ccccc2)CC1 | 560
C[C@@H]1CN(C(=O)[C@@](C)(O)C(F)(F)F)CCN1C(=O)C1CCCCC1 | 0.064
Cc1cc(C)c(S(=O)(=O)N2CCN(C(=O)[C@@](C)(O)C(F)(F)F)C[C@H]2C)c(C)c1 | 0.039
CC(C)(O)C(=O)N1CCC(Cc2ccccc2)CC1 | 150
C[C@](O)(C(=O)Nc1ccccc1Cl)C(F)(F)F | 9.8
C[C@@](O)(C(=O)N1CCN(S(=O)(=O)c2ccccc2)CC1)C(F)(F)F | 5.56
CC(O)(C(=O)N1CCC(Cc2ccccc2)CC1)C(F)(F)F (stereo not given) | 2.16
CCCC1CCN(C(=O)[C@](C)(O)C(F)(F)F)CC1 | 75
C/N=C(\S)N1CC=C(C(C)(C)C)CC1 | 180
CC(O)C(=O)N1CCC(Cc2ccccc2)CC1 (stereo not given) | 310
CC(C)[C@H]1CN(C(=O)c2ccc(C#N)cc2)[C@H](C)CN1C(=O)[C@@](C)(O)C(F)(F)F | 17
C[C@@H]1CN(C(=O)[C@@](C)(O)C(F)(F)F)CCN1C(=O)c1ccc(C(=O)c2ccccc2)cc1 (stereo in doubt; 11g) | 0.034

What follows are compounds tested on Rattus norvegicus (assay: In vivo %control of lactate in normal Sprague-Dawley rats after 2 hr at a dose of 300 umol/Kg; Not active).
Type: functional, organism-based
In short: as §2

Structure (SMILES) | NA
C[C@@](O)(C(=O)NC1C2CC3CC(C2)CC1C3)C(F)(F)F (stereo not given in full) | inactive
C[C@@](O)(C(=O)Nc1ccccc1Cl)C(F)(F)F | inactive
O=C(C(Cl)Cl)N1CCC(Cc2ccccc2)CC1 | inactive
CC(O)(C(=O)N1CCC(Cc2ccccc2)CC1)C(F)(F)F (stereo not given) | inactive

The compounds below were run on Rattus norvegicus (assay: In vivo %control of lactate in normal Sprague-Dawley rats after 2 hr at a dose of 30 umol/Kg; Not active).
Type: functional, organism-based
In short: as §2

Structure (SMILES) | NA
C[C@@H]1CN(C(=O)[C@@](C)(O)C(F)(F)F)[C@@H](C)CN1S(=O)(=O)c1cccc2ccccc12 | inactive
C[C@@H]1CN(C(=O)[C@@](C)(O)C(F)(F)F)CCN1S(=O)(=O)c1cccc2ccccc12 | inactive

— ChEMBL document CHEMBL1133665, “Secondary amides of (R)-3,3,3-trifluoro-2-hydroxy-2-methylpropionic acid as inhibitors of pyruvate dehydrogenase kinase” (J Med Chem, 2000)
